Activity calls are given as the source filed them. The calls are words filed in the database; no cut-off is given here.
Tests used:
NCI-H1299 = assay: Growth inhibition of human NCI-H1299 cells at 100 ug/ml measured after 48 hrs by SRB assay relative to control; format: functional; details: dose 100.0 µg/ml, pooled result: one value given for 15 cell lines, strains, targets or settings
Method in brief: (§1)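 SRB screen on fifteen human cancer lines. Cells seeded at 3×10^3 per well and left 24 h to attach. A single concentration of 100 µg/mL was tested in triplicate wells for 48 h, with 1% v/v DMSO as vehicle control. Cells fixed in 20% TCA, stained with 0.4% SRB and read at 570 nm. Survival fraction = OD treated/OD control.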

HNO 97 cell line = assay: (§2) Growth inhibition of human HNO 97 cells at 100 ug/ml measured after 48 hrs by SRB assay relative to control; format: functional; details: dose 100.0 µg/ml, pooled result: one value given for 15 cell lines, strains, targets or settings; method in brief: as §1
A-431 = assay: Growth inhibition of human A-431 cells at 100 ug/ml measured after 48 hrs by SRB assay relative to control; format: functional; details: dose 100.0 µg/ml, pooled result: one value given for 15 cell lines, strains, targets or settings; method in brief: as §1
HeLa = assay: Growth inhibition of human HeLa cells at 100 ug/ml measured after 48 hrs by SRB assay relative to control; format: functional; details: dose 100.0 µg/ml, pooled result: one value given for 15 cell lines, strains, targets or settings; method in brief: as §1
HepG2 = assay: Growth inhibition of human HepG2 cells at 100 ug/ml measured after 48 hrs by SRB assay relative to control; format: functional; details: dose 100.0 µg/ml, pooled result: one value given for 15 cell lines, strains, targets or settings; method in brief: as §1
HCT-116 = assay: Growth inhibition of human HCT-116 cells at 100 ug/ml measured after 48 hrs by SRB assay relative to control; format: functional; details: dose 100.0 µg/ml, pooled result: one value given for 15 cell lines, strains, targets or settings; method in brief: as §1
A549 = assay: Growth inhibition of human A549 cells at 100 ug/ml measured after 48 hrs by SRB assay relative to control; format: functional; details: dose 100.0 µg/ml, pooled result: one value given for 15 cell lines, strains, targets or settings; method in brief: as §1
FaDu = assay: Growth inhibition of human FaDu cells at 100 ug/ml measured after 48 hrs by SRB assay relative to control; format: functional; details: dose 100.0 µg/ml, pooled result: one value given for 15 cell lines, strains, targets or settings; method in brief: as §1
PC-3 = assay: Growth inhibition of human PC-3 cells at 100 ug/ml measured after 48 hrs by SRB assay relative to control; format: functional; details: dose 100.0 µg/ml, pooled result: one value given for 15 cell lines, strains, targets or settings; method in brief: as §1
HN = assay: Growth inhibition of human HN cells at 100 ug/ml measured after 48 hrs by SRB assay relative to control; format: functional; details: dose 100.0 µg/ml, pooled result: one value given for 15 cell lines, strains, targets or settings; method in brief: as §1
A-375 = assay: Growth inhibition of human A-375 cells at 100 ug/ml measured after 48 hrs by SRB assay relative to control; format: functional; details: dose 100.0 µg/ml, pooled result: one value given for 15 cell lines, strains, targets or settings; method in brief: as §1
MCF7 = assay: Growth inhibition of human MCF7 cells at 100 ug/ml measured after 48 hrs by SRB assay relative to control; format: functional; details: dose 100.0 µg/ml, pooled result: one value given for 15 cell lines, strains, targets or settings; method in brief: as §1
HEp-2 = assay: Growth inhibition of human HEp-2 cells at 100 ug/ml measured after 48 hrs by SRB assay relative to control; format: functional; details: dose 100.0 µg/ml, pooled result: one value given for 15 cell lines, strains, targets or settings; method in brief: as §1
MDA-MB-468 = assay: Growth inhibition of human MDA-MB-468 cells at 100 ug/ml measured after 48 hrs by SRB assay relative to control; format: functional; details: dose 100.0 µg/ml, pooled result: one value given for 15 cell lines, strains, targets or settings; method in brief: as §1
Caco-2 = assay: Growth inhibition of human Caco-2 cells at 100 ug/ml measured after 48 hrs by SRB assay relative to control; format: functional; details: dose 100.0 µg/ml, pooled result: one value given for 15 cell lines, strains, targets or settings; method in brief: as §1
[1] = as §2; format: functional, HNO 97 cell line; details: HNO 97, 48 h, pooled result: one value given for 15 cell lines, strains, targets or settings, read-out: GI; method in brief: as §1
DNA topoisomerase 2-beta [2] = target: T1, DNA topoisomerase 2-beta (Homo sapiens, UniProt Q02880); assay: Inhibition of human topoisomerase IIB-mediated DNA fragmentation
DNA topoisomerase 2-beta [3] = target: T1, DNA topoisomerase 2-beta; assay: Inhibition of human topoisomerase IIB by sandwich ELISA
Tubulin (Homo sapiens) = Tubulin (Homo sapiens) (UniProt P68371+Q9H4B7+P0DPH7+P68366+Q13509+Q71U36+P04350+Q3ZCM7+P07437+P68363+Q9BQE3+Q6PEY2+Q13885+Q9BVA1+Q9BUF5); assay: (§3) Inhibition of [3H]-colchicine binding to biotinylated-tubulin (unknown origin) measured after 45 mins by scintillation counting analysis; format: protein-complex assay
Method in brief: (§4)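 Scintillation proximity assay run at 37 °C. Incubated 45 min at 37 °C, then the plate was read and percent inhibition calculated from raw counts.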

Tubulin = assay: as §3; format: protein-complex assay, Homo sapiens; method in brief: as §4

T1 sequence (Q02880 whole entry, the tested form may be a part): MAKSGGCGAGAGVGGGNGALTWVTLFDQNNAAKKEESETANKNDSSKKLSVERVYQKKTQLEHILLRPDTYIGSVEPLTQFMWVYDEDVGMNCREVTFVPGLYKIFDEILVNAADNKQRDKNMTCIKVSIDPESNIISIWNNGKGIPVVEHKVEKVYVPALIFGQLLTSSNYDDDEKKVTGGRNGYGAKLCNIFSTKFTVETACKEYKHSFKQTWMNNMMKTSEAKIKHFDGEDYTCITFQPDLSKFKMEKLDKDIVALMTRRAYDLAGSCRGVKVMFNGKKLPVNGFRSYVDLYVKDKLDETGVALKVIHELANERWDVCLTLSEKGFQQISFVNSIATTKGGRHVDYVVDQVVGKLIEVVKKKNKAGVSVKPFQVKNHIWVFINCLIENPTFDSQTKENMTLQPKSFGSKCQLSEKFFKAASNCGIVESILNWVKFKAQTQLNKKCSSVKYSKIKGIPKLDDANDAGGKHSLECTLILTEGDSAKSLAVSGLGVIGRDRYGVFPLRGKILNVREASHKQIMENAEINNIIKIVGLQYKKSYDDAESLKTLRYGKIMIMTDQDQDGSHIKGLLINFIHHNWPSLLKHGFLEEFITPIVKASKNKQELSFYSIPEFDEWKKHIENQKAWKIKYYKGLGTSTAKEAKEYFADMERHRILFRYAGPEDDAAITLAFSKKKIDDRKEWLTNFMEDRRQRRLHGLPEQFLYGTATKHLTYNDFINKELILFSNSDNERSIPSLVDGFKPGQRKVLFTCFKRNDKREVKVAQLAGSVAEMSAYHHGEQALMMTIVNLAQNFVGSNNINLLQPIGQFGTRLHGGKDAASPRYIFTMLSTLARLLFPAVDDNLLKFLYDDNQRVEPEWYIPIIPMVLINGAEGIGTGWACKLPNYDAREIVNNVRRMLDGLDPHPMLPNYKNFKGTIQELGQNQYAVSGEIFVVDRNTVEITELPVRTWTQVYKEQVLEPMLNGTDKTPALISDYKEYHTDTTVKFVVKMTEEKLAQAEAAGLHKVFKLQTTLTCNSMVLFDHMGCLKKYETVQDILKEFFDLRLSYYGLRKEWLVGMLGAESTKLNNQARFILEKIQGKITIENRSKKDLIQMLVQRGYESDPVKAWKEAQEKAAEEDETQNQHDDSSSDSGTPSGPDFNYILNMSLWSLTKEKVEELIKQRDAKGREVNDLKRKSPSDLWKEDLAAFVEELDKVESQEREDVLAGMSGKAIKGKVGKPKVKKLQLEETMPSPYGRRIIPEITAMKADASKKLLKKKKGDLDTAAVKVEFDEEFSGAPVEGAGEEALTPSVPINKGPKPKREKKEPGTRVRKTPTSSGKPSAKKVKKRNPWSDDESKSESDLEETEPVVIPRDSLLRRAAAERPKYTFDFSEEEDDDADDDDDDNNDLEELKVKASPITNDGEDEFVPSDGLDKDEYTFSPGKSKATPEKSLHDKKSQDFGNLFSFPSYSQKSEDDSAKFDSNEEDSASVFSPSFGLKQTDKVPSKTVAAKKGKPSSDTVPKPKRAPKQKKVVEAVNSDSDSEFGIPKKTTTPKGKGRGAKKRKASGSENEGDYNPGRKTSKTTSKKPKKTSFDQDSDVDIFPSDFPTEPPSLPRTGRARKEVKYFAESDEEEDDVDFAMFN

| Compound | inhibition (DNA topoisomerase 2-beta [2]) | inhibition (DNA topoisomerase 2-beta [3]) | growth inhibition (GI) (NCI-H1299) | growth inhibition (GI) (HNO 97 cell line) | growth inhibition (GI) (A-431) | growth inhibition (GI) (HeLa) | growth inhibition (GI) (HepG2) | growth inhibition (GI) (HCT-116) | growth inhibition (GI) (A549) | growth inhibition (GI) (FaDu) | growth inhibition (GI) (PC-3) | growth inhibition (GI) (HN) | growth inhibition (GI) (A-375) | growth inhibition (GI) (MCF7) | growth inhibition (GI) (HEp-2) | growth inhibition (GI) (MDA-MB-468) | growth inhibition (GI) (Caco-2) | also measured |
| --- | --- | --- | --- | --- | --- | --- | --- | --- | --- | --- | --- | --- | --- | --- | --- | --- | --- | --- |
| O=C1CCC(N2C(=O)c3c(Br)c(Br)c(Br)c(Br)c3C2=O)C(=O)O1 (stereo unspecified) | – | – | Active; Weak Inhibition Observed | Active; Weak Inhibition Observed | Active; Weak Inhibition Observed | Active; Weak Inhibition Observed | Active; Weak Inhibition Observed | Active; Weak Inhibition Observed | Active; Weak Inhibition Observed | Active; Weak Inhibition Observed | Active; Weak Inhibition Observed | Active; Weak Inhibition Observed | Active; Weak Inhibition Observed | Active; Weak Inhibition Observed | Active; Weak Inhibition Observed | Active; Weak Inhibition Observed | Active; Weak Inhibition Observed | – |
| CC(=O)N(NC(=S)NN1C(=O)c2c(Br)c(Br)c(Br)c(Br)c2C1=O)C(C)=O | – | – | Active | Active | Active | Active | Active | Active | Active | Active | Active | Active | Active | Active | Active | Active | Active | – |
| O=C1c2c(Br)c(Br)c(Br)c(Br)c2C(=O)N1c1ccc([Se][Se]c2ccc(N3C(=O)c4c(Br)c(Br)c(Br)c(Br)c4C3=O)cc2)cc1 | – | – | Active | Active | Active | Active | Active | Active | Active | Active | Active | Active | Active | Active | Active | Active | Active | – |
| CC(=O)N1C(=O)c2c(Br)c(Br)c(Br)c(Br)c2C1=O | – | – | Active | Active | Active | Active | Active | Active | Active | Active | Active | Active | Active | Active | Active | Active | Active | – |
| CC(=O)NC(=S)NN1C(=O)c2c(Br)c(Br)c(Br)c(Br)c2C1=O | – | – | Active | Active | Active | Active | Active | Active | Active | Active | Active | Active | Active | Active | Active | Active | Active | – |

Further lines, with some results ahead:

| inhibition (DNA topoisomerase 2-beta [2]) | inhibition (DNA topoisomerase 2-beta [3]) | Compound | growth inhibition (GI) (NCI-H1299) | growth inhibition (GI) (HNO 97 cell line) | growth inhibition (GI) (A-431) | growth inhibition (GI) (HeLa) | growth inhibition (GI) (HepG2) | growth inhibition (GI) (HCT-116) | growth inhibition (GI) (A549) | growth inhibition (GI) (FaDu) | growth inhibition (GI) (PC-3) | growth inhibition (GI) (HN) | growth inhibition (GI) (A-375) | growth inhibition (GI) (MCF7) | growth inhibition (GI) (HEp-2) | growth inhibition (GI) (MDA-MB-468) | growth inhibition (GI) (Caco-2) | also measured |
| --- | --- | --- | --- | --- | --- | --- | --- | --- | --- | --- | --- | --- | --- | --- | --- | --- | --- | --- |
| Active | Active; Weak Inhibition Observed | O=C(O)[C@H](Cc1c[nH]c2ccccc12)N1C(=O)c2c(Br)c(Br)c(Br)c(Br)c2C1=O | – | – | – | – | – | – | – | – | – | – | – | – | – | – | – | inhibition of growth at 100 µg/mL [1]: 75.1% |
| Active | Active | O=C1c2c(Br)c(Br)c(Br)c(Br)c2C(=O)N1c1nnc[nH]1 | Active | Active | Active | Active | Active | Active | Active | Active | Active | Active | Active | Active | Active | Active | Active | inhibition (Tubulin (Homo sapiens)): Active; Weak Inhibition Observed |
| Active | Active | CC(=O)n1c(-c2ccc(N3C(=O)c4c(Br)c(Br)c(Br)c(Br)c4C3=O)cc2)nc2ccccc21 | Active | Active | Active | Active | Active | Active | Active | Active | Active | Active | Active | Active | Active | Active | Active | IC50 (Tubulin): 6.94 µM |
| Active | – | COc1cc([C@@H]2c3cc4c(cc3[C@@H](O[C@@H]3O[C@@H]5CO[C@@H](C)O[C@H]5[C@H](O)[C@H]3O)[C@H]3COC(=O)[C@H]23)OCO4)cc(OC)c1O | – | – | – | – | – | – | – | – | – | – | – | – | – | – | – | – |
| Active | Active | O=C1c2c(Br)c(Br)c(Br)c(Br)c2C(=O)N1c1nnn[nH]1 | Active | Active | Active | Active | Active | Active | Active | Active | Active | Active | Active | Active | Active | Active | Active | inhibition (Tubulin (Homo sapiens)): Active |
| Active | – | COc1cccc2c1C(=O)c1c(O)c3c(c(O)c1C2=O)C[C@@](O)(C(=O)CO)C[C@@H]3O[C@H]1C[C@H](N)[C@H](O)[C@H](C)O1 [DOXORUBICIN] | – | – | – | – | – | – | – | – | – | – | – | – | – | – | – | inhibition of growth at 100 µg/mL [1]: 70.2%; IC50 (DNA topoisomerase 2-beta [3]): 12.7 µM |

Reference: ChEMBL document CHEMBL6177935, “Design and synthesis of novel multi-target tetrabromophthalimides as CBS and Topo-II inhibitors and DNA intercalators” (RSC Med Chem, 2024)
